IC50 data for nine compounds are collected here from ChEMBL document CHEMBL1154033, “Synthesis and enzymatic evaluation of novel partially fluorinated thiol dual ACE/NEP inhibitors” (Bioorg Med Chem Lett, 2009).

Some results are limits rather than exact numbers.

In assay [1] the target is Angiotensin-converting enzyme (Homo sapiens, UniProt P12821). Description: Inhibition of human recombinant ACE by fluorimetry.
Assay [2] concerns the target T1, Endothelin-converting enzyme 1 (Homo sapiens, UniProt P42892).
T1 sequence (P42892 whole entry): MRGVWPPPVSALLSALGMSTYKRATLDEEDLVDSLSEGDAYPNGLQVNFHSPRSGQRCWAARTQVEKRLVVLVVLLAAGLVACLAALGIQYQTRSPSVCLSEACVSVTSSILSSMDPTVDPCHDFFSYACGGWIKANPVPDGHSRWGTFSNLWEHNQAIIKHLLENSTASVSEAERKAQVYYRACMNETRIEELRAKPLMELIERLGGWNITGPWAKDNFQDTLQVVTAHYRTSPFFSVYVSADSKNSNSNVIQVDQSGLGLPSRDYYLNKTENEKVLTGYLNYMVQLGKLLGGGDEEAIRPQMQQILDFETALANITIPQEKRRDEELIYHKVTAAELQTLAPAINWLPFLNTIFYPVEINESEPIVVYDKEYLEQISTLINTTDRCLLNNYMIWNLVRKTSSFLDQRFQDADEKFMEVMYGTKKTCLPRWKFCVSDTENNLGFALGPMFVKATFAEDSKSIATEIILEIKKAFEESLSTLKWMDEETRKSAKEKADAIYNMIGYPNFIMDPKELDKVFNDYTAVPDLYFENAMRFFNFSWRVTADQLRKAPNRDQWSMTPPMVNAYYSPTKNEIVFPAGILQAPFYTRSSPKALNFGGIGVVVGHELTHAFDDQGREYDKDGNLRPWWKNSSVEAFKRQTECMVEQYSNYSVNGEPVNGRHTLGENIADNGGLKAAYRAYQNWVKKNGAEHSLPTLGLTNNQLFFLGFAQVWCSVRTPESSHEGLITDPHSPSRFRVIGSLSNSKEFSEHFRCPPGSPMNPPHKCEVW
Description: Inhibition of human recombinant ECE1 by fluorimetry.

A further assay deals with T2, Neprilysin (Sus scrofa, UniProt P19621).
T2 sequence (P19621 whole entry): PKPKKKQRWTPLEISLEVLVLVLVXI
As to the kind of experiment: Inhibition of pig kidney NEP by fluorimetry. The method in brief: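 Fluorescence was read at λex 340 nm and λem 530 nm. IC50 was derived from inhibition curves, and the assay was validated with a reference inhibitor IC50.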

Chain of Angiotensin-converting enzyme (P12821 whole entry): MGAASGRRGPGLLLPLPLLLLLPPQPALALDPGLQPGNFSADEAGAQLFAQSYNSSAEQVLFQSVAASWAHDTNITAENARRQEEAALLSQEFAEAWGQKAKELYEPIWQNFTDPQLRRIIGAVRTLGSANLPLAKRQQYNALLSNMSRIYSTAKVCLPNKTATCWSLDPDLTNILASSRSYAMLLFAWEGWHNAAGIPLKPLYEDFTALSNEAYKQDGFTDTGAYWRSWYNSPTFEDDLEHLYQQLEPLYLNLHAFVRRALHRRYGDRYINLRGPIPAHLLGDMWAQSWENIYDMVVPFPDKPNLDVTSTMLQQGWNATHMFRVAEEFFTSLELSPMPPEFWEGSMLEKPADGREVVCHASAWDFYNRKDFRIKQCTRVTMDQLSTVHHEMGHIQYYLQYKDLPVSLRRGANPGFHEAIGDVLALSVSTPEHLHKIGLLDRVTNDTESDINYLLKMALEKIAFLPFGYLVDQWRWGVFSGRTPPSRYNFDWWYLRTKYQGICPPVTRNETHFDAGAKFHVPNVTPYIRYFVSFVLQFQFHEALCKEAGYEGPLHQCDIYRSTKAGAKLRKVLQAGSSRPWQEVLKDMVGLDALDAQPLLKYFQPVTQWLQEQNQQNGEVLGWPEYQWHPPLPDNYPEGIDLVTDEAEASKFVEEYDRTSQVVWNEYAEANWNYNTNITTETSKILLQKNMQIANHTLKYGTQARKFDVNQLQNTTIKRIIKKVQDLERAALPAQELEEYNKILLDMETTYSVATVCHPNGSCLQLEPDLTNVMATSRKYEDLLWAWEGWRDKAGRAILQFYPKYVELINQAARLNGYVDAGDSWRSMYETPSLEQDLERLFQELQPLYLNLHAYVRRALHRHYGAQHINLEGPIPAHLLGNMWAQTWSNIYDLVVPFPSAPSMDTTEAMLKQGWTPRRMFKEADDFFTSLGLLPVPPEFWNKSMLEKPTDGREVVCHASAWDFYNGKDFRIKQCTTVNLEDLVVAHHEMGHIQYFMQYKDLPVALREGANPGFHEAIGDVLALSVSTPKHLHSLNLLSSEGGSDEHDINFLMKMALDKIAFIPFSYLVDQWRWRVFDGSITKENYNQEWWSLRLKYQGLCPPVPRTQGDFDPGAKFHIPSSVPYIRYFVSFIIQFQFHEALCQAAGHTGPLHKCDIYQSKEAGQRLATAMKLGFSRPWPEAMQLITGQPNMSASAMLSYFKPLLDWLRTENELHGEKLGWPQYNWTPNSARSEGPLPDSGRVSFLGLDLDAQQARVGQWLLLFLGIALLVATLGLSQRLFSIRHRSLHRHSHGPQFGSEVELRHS

Regarding `CC(C)CC(S)CC(=O)NC(Cc1ccccc1)C(=O)O` (stereo not drawn), the values for the IC50 (in assay [1]; in assay [2]; against Neprilysin) were greater than 10000 nM, greater than 10000 nM and 41 nM, respectively.
Turning to `CC(C)CC(S)CC(=O)NC(Cc1ccccc1)C(=O)NC(Cc1ccc(O)cc1)C(=O)O` (stereo not drawn), at Neprilysin, half-maximal inhibition (IC50) required 50 nM.
With `O=C(CC(S)C(F)(F)F)NC(Cc1ccc(O)cc1)C(=O)O` (stereo not drawn), the IC50 (in general, the concentration that inhibits the measured activity by half) in assay [1] was 160 nM; in assay [2] it was greater than 10000 nM; on Neprilysin, 80 nM.
As for `O=C(CC(S)C(F)(F)F)NC(Cc1ccc(F)cc1)C(=O)O` (stereo not drawn), the IC50 in assay [1] was 300 nM; in assay [2] it was greater than 10000 nM; against Neprilysin, 230 nM.
The matching figures for `O=C(CC(S)C(F)(F)F)NC(Cc1c[nH]c2ccccc12)C(=O)O` (stereo not drawn): 400 nM, greater than 10000 nM and 580 nM.
The matching figures for `O=C(CC(S)C(F)(F)C(F)(F)F)NC(Cc1ccccc1)C(=O)O` (stereo not drawn): 1010 nM, 2420 nM and 1150 nM.
The matching figures for `O=C(CC(S)C(F)(F)F)NC(Cc1ccccc1)C(=O)NC(Cc1ccc(O)cc1)C(=O)O` (stereo not drawn): 280 nM, greater than 10000 nM and 430 nM.
For the compound `O=C(CC(S)C(F)(F)F)NC(Cc1ccccc1)C(=O)O` (stereo not drawn), the IC50 in assay [1] is 830 nM; in assay [2], greater than 10000 nM; against Neprilysin, 300 nM.
Consider `O=C(O)CNC(=O)C(CS)Cc1ccccc1` (stereo not drawn) [THIORPHAN], for which the IC50 against Neprilysin was 6.2 nM.
